Laboratory results published in ChEMBL document CHEMBL2177067 (J Med Chem, 2012).
pIC50: −log10 of the molar value. Converted amounts (≈) assume the structure as drawn. The source made the active and inactive calls. The rule behind the calls is not given here.

Experiments:
Staphylococcus aureus [1] = experiment: Antibacterial activity against methicillin-resistant Staphylococcus aureus 1094; format: functional
Staphylococcus aureus [2] = experiment: Antibacterial activity against methicillin-resistant Staphylococcus aureus 1234558336; format: functional
Staphylococcus aureus [3] = experiment: Antibacterial activity against methicillin-resistant Staphylococcus aureus 1234549404; format: functional
Staphylococcus aureus [4] = experiment: Antibacterial activity against methicillin-resistant Staphylococcus aureus 1234547263; format: functional
Staphylococcus aureus [5] = experiment: Antibacterial activity against methicillin-resistant Staphylococcus aureus 1234544081; format: functional
Staphylococcus aureus [6] = experiment: Antibacterial activity against methicillin-resistant Staphylococcus aureus 1234522733; format: functional
Staphylococcus aureus [7] = experiment: Antibacterial activity against methicillin-resistant Staphylococcus aureus 1234543349; format: functional
Staphylococcus aureus [8] = experiment: Antibacterial activity against Staphylococcus aureus ATCC 25923; format: functional
Enterococcus faecium [9] = experiment: Antibacterial activity against vancomycin-resistant Enterococcus faecium 1644; format: functional
Enterococcus faecium [10] = experiment: Antibacterial activity against vancomycin-resistant Enterococcus faecium B42762; format: functional
Enterococcus faecium [11] = experiment: Antibacterial activity against Enterococcus faecium ATCC 19434; format: functional
Enterococcus faecalis [12] = experiment: Antibacterial activity against vancomycin-resistant Enterococcus faecalis F118; format: functional
Enterococcus faecalis [13] = experiment: Antibacterial activity against vancomycin-resistant Enterococcus faecalis 700802; format: functional
Enterococcus faecalis [14] = experiment: Antibacterial activity against vancomycin-resistant Enterococcus faecalis 51299; format: functional
Enterococcus faecalis [15] = experiment: Antibacterial activity against vancomycin-resistant Enterococcus faecalis ATCC 51575; format: functional
Enterococcus faecalis [16] = experiment: Antibacterial activity against Enterococcus faecalis ATCC 29212; format: functional
Bacillus licheniformis = experiment: Antibacterial activity against Bacillus licheniformis ATCC 14580; format: functional
Bacillus anthracis [17] = experiment: Antibacterial activity against Bacillus anthracis Sterne; format: functional
Bacillus thuringiensis = experiment: Antibacterial activity against Bacillus thuringiensis ATCC 10792; format: functional
Staphylococcus aureus [18] = experiment: Antibacterial activity against Staphylococcus aureus ATCC 25923 assessed as re-growth at MIC after 24 hrs; format: functional, organism-based
Procedure, shortened: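 At set times up to 24 h, aliquots were diluted and spread on inhibitor-free LB agar to count viable CFU.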

Staphylococcus aureus [19] = experiment: Inhibition of Staphylococcus aureus ATCC 25923 single-strand DNA stimulated ATPase activity of replicative DnaB helicase at 50 uM by FRET assay
[20] = Inhibition of Staphylococcus aureus ATCC 25923 replicative DnaB helicase using 0.1875 to 3 mM ATP as substrate assessed as DNA duplex strand-unwinding by FRET assay
Procedure, shortened: (§1)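 S. aureus helicase FRET unwinding assay run with varied DNA duplex or ATP concentrations, in triplicate. RFU/min slopes were normalized to the uninhibited control, and IC50 came from four-parameter nonlinear fits.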

[21] = Inhibition of Staphylococcus aureus ATCC 25923 replicative DnaB helicase using 3.3 to 90 nM Hel-5'FAM:Hel-3'BHQ as substrate assessed as DNA duplex strand-unwinding by FRET assay; procedure, shortened: as §1
HeLa = experiment: Cytotoxicity against human HeLa cells by MTS assay; format: cell-based
Staphylococcus aureus [22] = experiment: Antibacterial activity against Staphylococcus aureus ATCC 25923 by broth microdilution method; format: functional
Bacillus anthracis [23] = experiment: Antibacterial activity against Bacillus anthracis by broth microdilution method; format: functional
[24] = Inhibition of Staphylococcus aureus ATCC 25923 replicative DnaB helicase-mediated ATP-dependent dissociation of Hel-5'FAM:Hel-3'BHQ by FRET assay
Procedure, shortened: (§2)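 Unwinding was read by FRET as helicase-driven, ATP-dependent dissociation of annealed Hel-5′FAM and Hel-3′BHQ oligonucleotides, one fluorescent and the other quencher-labelled. The replicative helicases were prepared as described earlier.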

Replicative DNA helicase = target: T1, Replicative DNA helicase (Bacillus anthracis, UniProt A0A6L8Q2B7); experiment: Inhibition of Bacillus anthracis Sterne 34F2 replicative DNA helicase-mediated ATP-dependent dissociation of Hel-5'FAM:Hel-3'BHQ by FRET assay; design: species or system Bacillus anthracis str. Sterne; procedure, shortened: as §2
T1 sequence (A0A6L8Q2B7 whole entry): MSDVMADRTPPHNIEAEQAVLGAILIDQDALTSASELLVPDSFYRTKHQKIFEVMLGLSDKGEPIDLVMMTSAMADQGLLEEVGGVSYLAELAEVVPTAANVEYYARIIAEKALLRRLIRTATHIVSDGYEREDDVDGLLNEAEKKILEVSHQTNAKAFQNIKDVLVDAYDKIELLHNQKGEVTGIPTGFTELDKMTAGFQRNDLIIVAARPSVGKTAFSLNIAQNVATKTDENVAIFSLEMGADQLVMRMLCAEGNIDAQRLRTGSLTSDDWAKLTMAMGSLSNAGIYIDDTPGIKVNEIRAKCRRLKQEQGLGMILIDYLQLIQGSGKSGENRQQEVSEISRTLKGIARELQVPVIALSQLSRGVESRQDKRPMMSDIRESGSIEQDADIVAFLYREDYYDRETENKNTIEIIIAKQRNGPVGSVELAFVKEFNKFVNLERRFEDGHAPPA

Staphylococcus aureus [25] = experiment: Ratio of MIC for Staphylococcus aureus ATCC 25923 in presence of reserpine to MIC for Staphylococcus aureus ATCC 25923 in absence of reserpine; format: functional
[26] = Selectivity index, ratio of CC50 for human HeLa cells to MIC for Bacillus anthracis; format: functional
Procedure, shortened: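 Selectivity index is HeLa CC50 (MTS assay) divided by the bacterial MIC.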

Staphylococcus aureus [27] = experiment: Antibacterial activity against Staphylococcus aureus ATCC 25923 by broth microdilution method in presence of reserpine; format: functional
[28] = Selectivity index, ratio of CC50 for human HeLa cells to MIC for Staphylococcus aureus ATCC 25923 in presence of reserpine; format: functional

SMILES: Cc1c(CCC(=O)O)c(=O)oc2c(C)c(OCc3ccc(-c4ccccc4)cc3)ccc12
- MIC (Staphylococcus aureus [1]): 12.5 µg/mL (≈ 29.2 µM)
- MIC (Staphylococcus aureus [2]): 3.1 µg/mL (≈ 7.23 µM)
- MIC (Staphylococcus aureus [3]): 1.56 µg/mL (≈ 3.64 µM)
- MIC (Staphylococcus aureus [4]): 2.1 µg/mL (≈ 4.9 µM)
- MIC (Staphylococcus aureus [5]): 1.56 µg/mL (≈ 3.64 µM)
- MIC (Staphylococcus aureus [6]): 2.6 µg/mL (≈ 6.07 µM)
- MIC (Staphylococcus aureus [7]): 4.2 µg/mL (≈ 9.8 µM)
- MIC (Staphylococcus aureus [8]): 1.56 µg/mL (≈ 3.64 µM)
- MIC (Enterococcus faecium [9]): 2.1 µg/mL (≈ 4.9 µM)
- MIC (Enterococcus faecium [10]): 14.6 µg/mL (≈ 34.1 µM)
- MIC (Enterococcus faecium [11]): 2.6 µg/mL (≈ 6.07 µM)
- MIC (Enterococcus faecalis [12]): 16.7 µg/mL (≈ 39 µM)
- MIC (Enterococcus faecalis [13]): > 25 µg/mL
- MIC (Enterococcus faecalis [14]): 18.8 µg/mL (≈ 43.9 µM)
- MIC (Enterococcus faecalis [15]): > 25 µg/mL
- MIC (Enterococcus faecalis [16]): 5.2 µg/mL (≈ 12.1 µM)
- MIC (Bacillus licheniformis): 0.39 µg/mL (≈ 0.91 µM)
- MIC (Bacillus anthracis [17]): 0.52 µg/mL (≈ 1.21 µM)
- MIC (Bacillus thuringiensis): 0.65 µg/mL (≈ 1.52 µM)
- Activity (Staphylococcus aureus [18]): Active
- inhibition (Staphylococcus aureus [19]): 6%
- pIC50 [20]: 5.82
- pIC50 [21]: 5.74
- CC50 (HeLa): 82 µM
- MIC (Staphylococcus aureus [22]): 2.5 µM (≈ 1.07 µg/mL)
- MIC (Bacillus anthracis [23]): 1.25 µM (≈ 0.536 µg/mL)
- pIC50 [24]: 5.70
- pIC50 (Replicative DNA helicase): 5.52

SMILES: Cc1c(CCC(=O)O)c(=O)oc2c(C)c(OCc3ccc(-c4ccc(C(F)(F)F)cc4)cc3)ccc12
- Ratio (Staphylococcus aureus [25]): 8
- CC50 (HeLa): 20.3 µM
- Selectivity Index [26]: >25.4
- MIC (Staphylococcus aureus [27]): 6.3 µM
- MIC (Staphylococcus aureus [22]): 50 µM (≈ 24.8 µg/mL)
- MIC (Bacillus anthracis [23]): < 0.8 µM
- pIC50 [24]: 5.48
- pIC50 (Replicative DNA helicase): 5.21
- Selectivity Index [28]: 3.2
